From publication PMC2843764 (Bioorganic & medicinal chemistry letters, 2010)
One block for each compound: values may come before it.

How the values were obtained:
[1] = molecular target: purified RBBP9 (Homo sapiens, UniProt O75884); assay: gel-based competitive ABPP with purified RBBP9; type: biochemical; settings: for RBBP9 inhibitory activity (in words): purified RBBP9, 20 µM
[2] = molecular target: T1, glutathione transferase omega 1 (GSTO1) (Homo sapiens, UniProt P78417); assay: PS-Rh labeling of GSTO1 in MDA-MB-231 proteome; type: biochemical; settings: compounds 20 µM, PS-Rh 5 µM, 1 hour
T1 sequence (P78417 1-241): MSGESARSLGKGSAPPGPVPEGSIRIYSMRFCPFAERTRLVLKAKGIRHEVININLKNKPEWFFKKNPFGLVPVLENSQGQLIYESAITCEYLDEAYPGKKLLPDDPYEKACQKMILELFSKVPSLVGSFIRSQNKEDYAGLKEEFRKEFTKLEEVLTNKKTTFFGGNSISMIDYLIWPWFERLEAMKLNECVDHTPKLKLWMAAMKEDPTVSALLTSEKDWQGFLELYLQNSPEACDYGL
How it was run: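 Gel-based competitive ABPP for thiol cross-reactivity. MDA-MB-231 proteome was treated with test compound (20 µM) and then labelled with the cysteine-reactive phenylsulfonate-rhodamine probe (5 µM, 1 hour). Labelled proteins were resolved on gel and read by fluorescence.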

[3] = test system: serine hydrolases of the mouse brain membrane proteome; type: biochemical; settings: mouse brain membrane proteome doped with RBBP9, FP-Rh probe, up to 200 µM
How it was run: (§1)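 Gel-based competitive ABPP. Two proteomes were used: the soluble fraction of RBBP9-transfected HEK 293T cells, and mouse brain membrane fraction doped with recombinant RBBP9. Each was preincubated 30 minutes with test compound (HEK: 20 and 200 µM; brain: a concentration series or 200 µM), then given FP-Rh (1 µM). Reactions were quenched after 10 minutes, run on SDS-PAGE and quantified by in-gel fluorescence scanning.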

[4] = molecular target: T2, RBBP9 (Homo sapiens, UniProt O75884); assay: LC-MS/MS identification of site of covalent labeling on RBBP9; settings: trypsin digest, +138.00 Da modification
T2 sequence (O75884 whole entry): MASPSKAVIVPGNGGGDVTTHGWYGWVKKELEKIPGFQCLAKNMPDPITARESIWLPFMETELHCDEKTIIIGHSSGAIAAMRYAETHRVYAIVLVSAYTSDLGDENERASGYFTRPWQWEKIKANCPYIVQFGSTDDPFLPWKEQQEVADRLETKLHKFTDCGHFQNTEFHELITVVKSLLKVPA

[5] = molecular target: T2, RBBP9; assay: reversibility of RBBP9 inhibition by gel filtration, FP-Rh labeling; type: biochemical; settings: inhibitor 100 µM
How it was run: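 One half was reacted directly with FP-Rh. The other half was gel-filtered, then reacted with FP-Rh. Probe labelling was compared between the two halves.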

[6] = molecular target: T2, RBBP9; settings: ~20,000 compound fluopol-ABPP screen ref 5; cited from earlier work
[7] = test system: α2-adrenergic receptors; settings: cited from earlier work
[8] = test system: translation (ribosome); settings: in vitro ref 15; cited from earlier work
[9] = test system: serine hydrolases of the HEK 293T soluble proteome; assay: competitive ABPP with FP-Rh in RBBP9-transfected HEK 293T soluble proteome; type: biochemical; settings: FP-Rh probe, 20 and 200 µM
How it was run: as §1

[10] = molecular target: T2, RBBP9; assay: fluopol-ABPP screen for RBBP9 inhibition; type: biochemical; settings: read-out: percent inhibition of RBBP9 in fluopol-ABPP confirmation screen

Chain of purified RBBP9 (O75884 whole entry): as above

Compound: COc1ccc(C(=O)O/N=C(\C)c2nccs2)cc1 [Compound 3]
- selectivity for RBBP9 over other hydrolases [3]: highly selective for RBBP9

Compound: C/C(=N\OC(=O)N1CCCCC1)c1nccs1 [Compound 20]
- RBBP9 inhibitory activity (in words) [1]: no inhibition of RBBP9

Compound: C/C(=N\OC(=O)/C=C/c1ccccc1)c1nccs1 [Compound 24]
- RBBP9 inhibitory activity (in words) [1]: significantly reduced activity against RBBP9

Compound: CC[C@H]1CN2CCc3cc(OC)c(OC)cc3[C@@H]2C[C@@H]1C[C@H]1NCCc2cc(OC)c(OC)cc21 [1 (emetine), emetine]
- mode of RBBP9 inhibition [6]: reversible inhibitor of RBBP9
- antagonism of α2-adrenergic receptors [7]: antagonize of α2-adrenergic receptors
- inhibition of translation [8]: inhibit translation in vitro
- reversibility of blockade of FP-rhodamine RBBP9 labeling [5]: reversible inhibitor

Compound: COc1ccc(C(=O)ON=C2C(C)=CC(=O)C=C2C)cc1 [Compound 23]
- RBBP9 inhibitory activity (in words) [1]: loss of RBBP9 inhibitory activity, an effect exacerbated

Compound: C/C(=N\OC(=O)c1ccc(-c2ccccc2)cc1)c1nccs1 [Compound 13]
- RBBP9 inhibitory activity (in words) [1]: completely ablating all inhibitory activity

The next lines start with results.

- RBBP9 inhibitory activity (in words) [1]: loss of RBBP9 inhibitory activity
Compound: C/C(=N\OC(=O)c1ccc([N+](=O)[O-])cc1)c1nccs1 [Compound 12]

- inhibition of PS-Rh labeling of GSTO1 [2]: no longer inhibited GSTO1
Compound: COc1ccc(C(=O)ON=C2C=C(C)C(=O)C(C)=C2)cc1 [Compound 21]
- selectivity for RBBP9 over other hydrolases [3]: good selectivity for RBBP9

- RBBP9 inhibitory activity (in words) [1]: no detectable inhibitory activity
Compound: CC(=O)O/N=C(\C)c1nccs1 [Compound 19]

- reversibility of blockade of FP-rhodamine RBBP9 labeling [5]: not reversed by gel filtration
Compound: C/C(=N\OC(=O)c1ccc(Cl)cc1)c1nccs1 [Compound 2]
- site of covalent adduct on RBBP9 [4]: adduct only on the active site serine nucleophile (Ser75)
- selectivity for RBBP9 over other hydrolases [3]: highly selective for RBBP9

- fold lower IC50 than hit compound 2 ([1]; recombinant RBBP9): 3 fold
Compound: C/C(=N\OC(=O)C1CCCCC1)c1nccs1 [Compound 18]
- selectivity for RBBP9 over other hydrolases [9]: selective for RBBP9
- selectivity for RBBP9 over other hydrolases [3]: did not inhibit any other hydrolases

- RBBP9 inhibitory activity (in words) [1]: loss of RBBP9 inhibitory activity
Compound: COc1ccc(C(=O)O/N=C2/C=C(C)C(=O)C=C2C)cc1 [Compound 22]

- inhibition of PS-Rh labeling of GSTO1 [2]: potently inhibited
- inhibition at 7.94 µM [10]: ~80%
Compound: CC1=CC(=NOC(=O)/C=C/c2ccccc2)C=C(C)C1=O [Compound 4]
- selectivity for RBBP9 over other hydrolases [9]: less selective for RBBP9
